Hits are enriched below; roughly 6.4% of the tested compounds scored in any of these assays.
H69AR growth 86K = proliferation blockers of H69AR lung cancer cells, primary screen, cell-based, human, 86K library. 85,000 compounds, 6% hits. viability, % at 10 µM. H69AR lung tumor viability, ATP luminescence, 72 h; stronger effect = lower value;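 active = viability at or below 40%; inactive = viability above 40%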;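 also: multidrug resistant small cell line overexpressing MRP-1 efflux transporter; 100% = mean luminescence of untreated control wells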
Lung fibro prol = antiproliferative effect on LL 47 fibroblasts – human, LL 47 cells, CellTiter-Glo luminescence, primary screen | LL 47 human lung fibroblast viability, ATP luminescence; stronger effect = lower value | viability, % at 10 µM | 85,000 compounds, 1.1% hits | AID 719, 2007;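 active = viability at or below 50% in the single dose screen; inactive = viability above 50%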;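 also: compound exposure lasted 72 h before the ATP readout; 100% = median luminescence of untreated cell-only wells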
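Assay system: human lung fibroblast line LL 47, low passage. Input: 1,150 fibroblasts seeded per well. Times: overnight cell rest, 72 h compound treatment at 37 °C. Evaluation: % viability of median cell-only signal. Technique: luminescent ATP detection, CellTiter-Glo. Control set: cell-only wells, no compound.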
HUVEC prolif 384 = inhibitors of HUVEC proliferation, primary screen, cell-based, 384-well | CellTiter-Glo luminescence, 72 h; stronger effect = lower value | viability, % at 10 µM (by protocol) | 86,000 compounds, 1.1% hits | AID 648, 2007;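 active = viability at or below 30%; inactive = viability above 30%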;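 also: 100% = median luminescence of DMSO-only cell control wells on each plate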
tolC growth inh = growth inhibitors of E. coli tolC mutant, primary screen, strain BW25113 ΔtolC::kan, 384-well | 65,000 compounds, 2.2% hits | AID 573, 2007 | growth inhibition, % at 10 µM (by protocol) | OD615;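 active = growth inhibition at or above a cutoff equal to the mean over every tested compound plus 3 SD, cut at about 60% in these data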;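 also: growth measured after 20 h incubation at 37 °C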
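Assay system: tolC-deleted E. coli BW25113. Medium: kanamycin-containing LB broth (50 µg/mL). Dosing: 10 µM final, single dose. Timing: bacterial growth with compound for 20 h at 37 °C. Detection: A615 absorbance measurement. Read-out basis: growth inhibition in percent.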
Ecoli WT expand = growth inhibitors of wild-type E. coli, primary screen, strain BW25113, expanded library, OD600; OD600 absorbance; growth inhibition, % at 100 µM; 98,000 compounds, 0.15% hits;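 active = growth inhibition above about 50% at one test dose, limit read from the data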;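 also: growth measured after 20 h incubation at 37 °C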
Jurkat viability = cytotoxicity toward Jurkat T cells, primary screen, cytotoxicity control, cell-based, Jurkat E6.1, 60K MLSMR library | Jurkat E6.1 viability, ATP luminescence, 48 h | inhibition, % at 4 µM | 56,000 compounds, 1.2% hits;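 active = inhibition above the mean inhibition of all tested compounds plus 3 SD, cut at about 28% in these data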
The depositor's hits bear a star.

How did Cc1cccc(Cl)c1OCCCCn1ccnc1 do in these assays?
H69AR growth 86K: 103; Lung fibro prol: 94; HUVEC prolif 384: 101; tolC growth inh: 7; Ecoli WT expand: 18; Jurkat viability: 7

Results for Cc1cc(C(=O)CSc2nnc(-c3cccnc3)n2-c2ccccc2F)c(C)n1C ?
H69AR growth 86K: 34*; Lung fibro prol: 93; HUVEC prolif 384: 112; tolC growth inh: 14; Ecoli WT expand: 6; Jurkat viability: 12

How did COc1ccc(C2(C(=O)N3CCOCC3)CCOCC2)cc1OC do in these assays?
Lung fibro prol: 97; HUVEC prolif 384: 107; tolC growth inh: -14; Ecoli WT expand: -8; Jurkat viability: -6

Results for CC(=O)C1C(c2ccc(F)c(F)c2)NC(=O)NC1(O)C(F)(F)F (configuration not stated) ?
H69AR growth 86K: 106; Lung fibro prol: 98; HUVEC prolif 384: 98; tolC growth inh: -12; Jurkat viability: -14

Results for O=C(CNC(=O)c1ccco1)OCc1cccc(Cl)c1 ?
H69AR growth 86K: 92; Lung fibro prol: 105; HUVEC prolif 384: 86; tolC growth inh: 11; Ecoli WT expand: -1; Jurkat viability: 1

How did Cc1cc(Nc2nc3c(c(=O)n(C)c(=O)n3C)n2C)n(-c2ccccc2)n1 do in these assays?
tolC growth inh: -17; Jurkat viability: -2

Results for COc1ccccc1-c1c(C)nn2c(N3CCCCCC3)cc(C)nc12 ?
tolC growth inh: 60; Ecoli WT expand: -1; Jurkat viability: 8

How did CCC(=O)Nc1nonc1-c1nc2ccccc2n1Cc1ccccc1 do in these assays?
H69AR growth 86K: 66; Lung fibro prol: 77; HUVEC prolif 384: 88; tolC growth inh: 20; Ecoli WT expand: -2; Jurkat viability: 4

How did S=C(NN=C(C1CC1)C1CC1)Nc1ccccc1 do in these assays?
H69AR growth 86K: 93; Lung fibro prol: 95; HUVEC prolif 384: 92

How did CCOC(=O)/C(C#N)=C\C1=C(N2CCCC2)CC(C)(CC)OC1 (configuration not stated) do in these assays?
H69AR growth 86K: 36*; Lung fibro prol: 113; HUVEC prolif 384: 88

What do the screens show for `CCOC(=O)C1=C(O)/C(=C/c2ccc(C)o2)SC1=NC(=O)c1ccccc1C`?
H69AR growth 86K: 17*; Lung fibro prol: 58; HUVEC prolif 384: 64

Results for O=C(CNC(=O)c1cccs1)c1ccc(F)cc1 ?
H69AR growth 86K: 100; Lung fibro prol: 98; HUVEC prolif 384: 94

How did CC1CCCN(c2nc3ccccc3nc2C(C#N)S(=O)(=O)c2cccs2)C1 (configuration not stated) do in these assays?
H69AR growth 86K: 107; Lung fibro prol: 111; HUVEC prolif 384: 84; Ecoli WT expand: -2

Results for CCOc1ccc2nc(N3CCC(C(=O)N4CCN(C(=O)c5ccco5)CC4)CC3)sc2c1 ?
H69AR growth 86K: 57; Lung fibro prol: 100; HUVEC prolif 384: 114; tolC growth inh: 18; Ecoli WT expand: -2; Jurkat viability: 13

Results for Cc1nnc(SCc2nc3ccccc3s2)n1-c1ccccc1 ?
H69AR growth 86K: 77; Lung fibro prol: 92; HUVEC prolif 384: 98; tolC growth inh: 0; Ecoli WT expand: -9; Jurkat viability: 3

What do the screens show for `Cc1cc(=O)[nH]c(N=N/C(=N/Nc2ccc(O)cc2)c2ccccc2)n1`?
H69AR growth 86K: 32*; Lung fibro prol: 51; HUVEC prolif 384: 36; Ecoli WT expand: 22

How did COC(=O)c1ccc(NC(=O)C2CCCN(S(=O)(=O)c3cnc[nH]3)C2)cc1 (configuration not stated) do in these assays?
H69AR growth 86K: 90; Lung fibro prol: 110; HUVEC prolif 384: 103; tolC growth inh: -2; Ecoli WT expand: 2; Jurkat viability: -1

What do the screens show for `Cc1cc(NCCCn2ccnc2)n2nc(C)c(-c3ccc(Cl)cc3)c2n1`?
H69AR growth 86K: 1.1*; Lung fibro prol: 15*; HUVEC prolif 384: 2.3*; Ecoli WT expand: 13

Results for Cc1cc(OCC[N+]2(C)CCCCC2)nc2ccccc12 ?
H69AR growth 86K: 96; Lung fibro prol: 106; HUVEC prolif 384: 99; Ecoli WT expand: 3

How did COc1ccc(C/C(=N\O)c2ccc(OC)cc2)cc1 do in these assays?
H69AR growth 86K: 106; Lung fibro prol: 104; HUVEC prolif 384: 105; Ecoli WT expand: 10

Results for Cc1ccc(-c2nnn(CC(=O)N(Cc3ccccc3F)C(C(=O)NC3CCCC3)c3ccncc3)n2)o1 (configuration not stated) ?
H69AR growth 86K: 46; Lung fibro prol: 101; HUVEC prolif 384: 101

Results for O=C(OCC(F)(F)C(F)F)c1ccccc1C(=O)Oc1ccc(F)cc1F ?
H69AR growth 86K: 95; Lung fibro prol: 97; HUVEC prolif 384: 98; tolC growth inh: -7; Ecoli WT expand: 0; Jurkat viability: 6

What do the screens show for `CC1=C(C)/C(=N/OC(=O)c2cccc([N+](=O)[O-])c2)C=CC1=O`?
H69AR growth 86K: 11*; Lung fibro prol: 89; HUVEC prolif 384: 88

How did COC(=O)C1=C(C)N(Cc2ccc(C)cc2)C(=O)C1 do in these assays?
Ecoli WT expand: 1

Results for CCCCOc1ccc(NC2=NC3(CCCCC3)N=C(N)N2)cc1 ?
H69AR growth 86K: 75; Lung fibro prol: 61; HUVEC prolif 384: 71; tolC growth inh: 99*; Ecoli WT expand: 59*; Jurkat viability: 14

How did O=C(CC(O)(c1ccccc1)C(F)(F)C(F)F)c1cccs1 (configuration not stated) do in these assays?
H69AR growth 86K: 99; Lung fibro prol: 93; HUVEC prolif 384: 89; tolC growth inh: 13; Ecoli WT expand: 10; Jurkat viability: -1

Results for N#Cc1cn(Cc2ccccc2)c2ccccc12 ?
H69AR growth 86K: 93; Lung fibro prol: 87; HUVEC prolif 384: 46; tolC growth inh: 71*; Ecoli WT expand: 5; Jurkat viability: 8

What do the screens show for `Cc1cc(NC(=O)c2cnn3c(C(F)(F)F)cc(-c4ccccc4)nc23)no1`?
H69AR growth 86K: 38*; Lung fibro prol: 94; HUVEC prolif 384: 89; tolC growth inh: 29; Ecoli WT expand: -8; Jurkat viability: -2

Results for COc1ccc(NC2=NC3(CCCCC3)N=C(N)N2)cc1 ?
H69AR growth 86K: 103; Lung fibro prol: 107; HUVEC prolif 384: 113; tolC growth inh: 23; Ecoli WT expand: 12; Jurkat viability: 2

How did COc1cccc(C(=O)Nc2cccc(-c3nnc(-c4ccccc4)o3)c2)c1 do in these assays?
H69AR growth 86K: 17*; HUVEC prolif 384: 55; tolC growth inh: 27; Jurkat viability: 4

How did Cc1cc(C)n2nc(SCC(=O)c3cc(C)n(-c4cc(C)on4)c3C)nc2n1 do in these assays?
H69AR growth 86K: 100; Lung fibro prol: 91; HUVEC prolif 384: 87; tolC growth inh: 20; Ecoli WT expand: -4; Jurkat viability: 33*
